This is an account of results in ChEMBL document CHEMBL4118094, “Structure-Guided Design and Initial Studies of a Bifunctional MEK/PI3K Inhibitor (ST-168)” (ACS Med Chem Lett, 2017).

The target of experiment [1] is PI3-kinase p110-delta/p85-alpha (Homo sapiens, UniProt O00329). The experiment can be described thus: Inhibition of recombinant human full length His-tagged PI3K p110delta/p85alpha expressed in baculovirus expression system coexpressing PIK3R1 by TR-FRET assay. Put shortly:
(§1)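 PI3K isoform activity by fluorescence-based Adapta TR-FRET kinase assay. Values are the average of 3 experiments, each run in duplicate, given as mean ± SEM.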

The target in experiment [2] is PI3-kinase p110-alpha/p85-alpha (Homo sapiens, UniProt P42336). Put plainly: Inhibition of recombinant human full length His-tagged PI3K p110alpha/p85alpha expressed in baculovirus expression system coexpressing PIK3R1 by TR-FRET assay. The procedure, abridged:
as §1

Experiment [3] deals with T1, Dual specificity mitogen-activated protein kinase kinase 1 (Homo sapiens, UniProt Q02750). The experiment can be described thus: Inhibition of MEK1 in human A375 cell lysate assessed as reduction in ERK1/2 phosphorylation at Thr202/Tyr204 at 20 uM after 1 hr by Western blot analysis. Put shortly: (§2)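 A375 cells (constitutive MEK1/PI3K pathway activation) incubated 1 h with compound at 20 µM against equimolar DMSO. Lysates immunoblotted: ERK1/2 phosphorylation for MEK1 activity, AKT Ser473 phosphorylation for PI3K activity.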
T1 sequence (Q02750 whole entry): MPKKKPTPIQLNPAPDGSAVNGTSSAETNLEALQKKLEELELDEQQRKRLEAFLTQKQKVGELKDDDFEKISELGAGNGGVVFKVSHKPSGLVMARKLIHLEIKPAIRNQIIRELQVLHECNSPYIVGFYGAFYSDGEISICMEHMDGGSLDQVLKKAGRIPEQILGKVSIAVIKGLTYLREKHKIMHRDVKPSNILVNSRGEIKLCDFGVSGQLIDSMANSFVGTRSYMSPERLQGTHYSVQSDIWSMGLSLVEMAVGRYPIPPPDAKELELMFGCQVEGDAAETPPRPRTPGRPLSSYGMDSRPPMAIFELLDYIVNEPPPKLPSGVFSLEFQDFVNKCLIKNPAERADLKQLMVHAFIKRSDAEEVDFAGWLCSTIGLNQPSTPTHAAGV

Experiment [4] has as its target T1, Dual specificity mitogen-activated protein kinase kinase 1. The experiment can be described thus: Inhibition of recombinant human GST-tagged MEK1 expressed in baculovirus infected Sf9 insect cells using inactive ERK2 as substrate preincubated for 30 mins followed by substrate addition measured after 2 hrs by kinase-glo reagent based bioluminescence assay. For orientation: Kinase-Glo measures the ATP left after a reaction by luminescence.

A further experiment is filed under the species Homo sapiens. The experiment can be described thus: Inhibition of PI3K in human A375 cell lysate assessed as reduction in Akt phosphorylation at Ser473 residue at 20 uM after 1 hr by Western blot analysis. The procedure, abridged: as §2
A general note: Immunoblotting shows a protein as a band on a membrane.

The test system of experiment [5] is A-375. The experiment can be described thus: Antitumor activity against human A375 cells xenografted in athymic Foxn1nu mouse assessed as tumor growth inhibition at 400 mg/kg, qd administered via oral gavage measured after 35 days by MRI imaging analysis. The experiment is classed as functional, organism-based. The procedure, abridged: (§3)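 Nude mice inoculated in the flank with 5 x 10^6 A375 cells in 100 µl. Dosing began once tumors exceeded 100 mm3, after randomization. Daily oral gavage at 400 mg/kg until sacrifice at 42 days; vehicle was 200 µl OraPlus. Tumor growth followed by MRI twice per week.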

The test system of experiment [6] is A-375. The experiment can be described thus: Antiproliferative activity against human A375 spheroids at 20 uM after 72 hrs by calcein AM/ethidium homodimer 1 staining based fluorescence microscopy. In kind it is functional, cell-based. The procedure, abridged: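 A375 melanoma spheroids exposed 72 h to compound at 20 µM; then stained with calcein AM (live, green) and ethidium homodimer-1 (dead, red). Read by fluorescence microscopy. Replicate experiments, representative images.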

Experiment [7] concerns A-375. The experiment can be described thus: Antitumor activity against human A375 cells xenografted in athymic Foxn1nu mouse assessed as tumor growth inhibition at 400 mg/kg, qd administered via oral gavage for 42 days measured twice per week by MRI imaging analysis. The experiment is classed as functional, organism-based. The procedure, abridged: as §3
Background: A xenograft is tissue or cells of one species grown in another, often human tumour cells in immunodeficient mice.

Calls of active or inactive are those of the source. No cut-off for these calls is given here.

Sequence of PI3-kinase p110-delta/p85-alpha (P27986 whole entry, canonical isoform): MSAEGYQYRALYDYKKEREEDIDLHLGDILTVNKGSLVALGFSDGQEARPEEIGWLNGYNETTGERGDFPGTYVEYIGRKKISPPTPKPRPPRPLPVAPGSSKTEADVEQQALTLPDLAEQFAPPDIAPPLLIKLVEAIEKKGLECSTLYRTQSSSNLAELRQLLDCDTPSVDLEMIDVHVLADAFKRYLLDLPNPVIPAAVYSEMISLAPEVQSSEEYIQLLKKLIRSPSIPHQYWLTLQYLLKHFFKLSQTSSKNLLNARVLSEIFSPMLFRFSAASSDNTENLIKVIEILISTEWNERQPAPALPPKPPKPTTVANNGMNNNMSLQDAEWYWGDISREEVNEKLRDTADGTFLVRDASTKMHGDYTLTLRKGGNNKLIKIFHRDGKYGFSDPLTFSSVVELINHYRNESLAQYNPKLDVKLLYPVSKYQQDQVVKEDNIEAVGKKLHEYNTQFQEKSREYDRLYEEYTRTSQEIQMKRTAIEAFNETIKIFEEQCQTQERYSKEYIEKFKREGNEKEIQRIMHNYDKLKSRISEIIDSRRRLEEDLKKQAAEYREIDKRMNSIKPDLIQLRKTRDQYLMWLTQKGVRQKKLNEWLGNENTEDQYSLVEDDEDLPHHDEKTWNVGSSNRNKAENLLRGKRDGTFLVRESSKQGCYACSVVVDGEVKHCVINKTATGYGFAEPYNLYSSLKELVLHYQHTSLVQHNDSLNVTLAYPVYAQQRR
Sequence of PI3-kinase p110-delta/p85-alpha (O00329 whole entry, canonical isoform): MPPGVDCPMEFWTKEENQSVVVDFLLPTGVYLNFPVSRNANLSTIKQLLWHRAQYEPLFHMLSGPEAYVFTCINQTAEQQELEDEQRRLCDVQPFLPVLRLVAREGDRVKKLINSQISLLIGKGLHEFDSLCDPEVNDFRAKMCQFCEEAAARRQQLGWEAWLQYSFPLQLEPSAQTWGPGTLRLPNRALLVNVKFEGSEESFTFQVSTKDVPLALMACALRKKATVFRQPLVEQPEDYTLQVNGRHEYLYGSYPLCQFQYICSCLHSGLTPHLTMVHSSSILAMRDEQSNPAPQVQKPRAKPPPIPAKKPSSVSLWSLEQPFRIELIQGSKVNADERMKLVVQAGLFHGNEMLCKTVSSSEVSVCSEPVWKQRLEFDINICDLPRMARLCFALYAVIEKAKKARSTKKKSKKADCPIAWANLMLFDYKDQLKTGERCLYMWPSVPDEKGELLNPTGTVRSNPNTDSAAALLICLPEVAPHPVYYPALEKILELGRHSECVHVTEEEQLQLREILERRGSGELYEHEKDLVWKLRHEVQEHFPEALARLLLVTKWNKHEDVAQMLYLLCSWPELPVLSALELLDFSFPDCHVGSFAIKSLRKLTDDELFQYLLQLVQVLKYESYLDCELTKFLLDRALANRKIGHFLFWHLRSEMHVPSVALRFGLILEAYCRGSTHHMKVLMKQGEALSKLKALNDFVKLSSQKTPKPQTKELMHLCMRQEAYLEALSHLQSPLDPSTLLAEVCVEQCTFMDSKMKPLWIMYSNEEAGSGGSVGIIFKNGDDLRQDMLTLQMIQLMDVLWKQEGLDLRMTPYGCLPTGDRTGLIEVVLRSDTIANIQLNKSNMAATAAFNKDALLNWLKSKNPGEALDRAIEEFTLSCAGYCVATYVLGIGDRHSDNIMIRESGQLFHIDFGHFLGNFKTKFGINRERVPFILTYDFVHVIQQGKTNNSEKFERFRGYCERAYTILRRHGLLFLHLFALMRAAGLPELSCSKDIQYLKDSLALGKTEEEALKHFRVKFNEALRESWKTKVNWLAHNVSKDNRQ
Sequence of PI3-kinase p110-alpha/p85-alpha (P27986 whole entry): as the sequence (P27986 whole entry, canonical isoform) above
Sequence of PI3-kinase p110-alpha/p85-alpha (P42336 whole entry): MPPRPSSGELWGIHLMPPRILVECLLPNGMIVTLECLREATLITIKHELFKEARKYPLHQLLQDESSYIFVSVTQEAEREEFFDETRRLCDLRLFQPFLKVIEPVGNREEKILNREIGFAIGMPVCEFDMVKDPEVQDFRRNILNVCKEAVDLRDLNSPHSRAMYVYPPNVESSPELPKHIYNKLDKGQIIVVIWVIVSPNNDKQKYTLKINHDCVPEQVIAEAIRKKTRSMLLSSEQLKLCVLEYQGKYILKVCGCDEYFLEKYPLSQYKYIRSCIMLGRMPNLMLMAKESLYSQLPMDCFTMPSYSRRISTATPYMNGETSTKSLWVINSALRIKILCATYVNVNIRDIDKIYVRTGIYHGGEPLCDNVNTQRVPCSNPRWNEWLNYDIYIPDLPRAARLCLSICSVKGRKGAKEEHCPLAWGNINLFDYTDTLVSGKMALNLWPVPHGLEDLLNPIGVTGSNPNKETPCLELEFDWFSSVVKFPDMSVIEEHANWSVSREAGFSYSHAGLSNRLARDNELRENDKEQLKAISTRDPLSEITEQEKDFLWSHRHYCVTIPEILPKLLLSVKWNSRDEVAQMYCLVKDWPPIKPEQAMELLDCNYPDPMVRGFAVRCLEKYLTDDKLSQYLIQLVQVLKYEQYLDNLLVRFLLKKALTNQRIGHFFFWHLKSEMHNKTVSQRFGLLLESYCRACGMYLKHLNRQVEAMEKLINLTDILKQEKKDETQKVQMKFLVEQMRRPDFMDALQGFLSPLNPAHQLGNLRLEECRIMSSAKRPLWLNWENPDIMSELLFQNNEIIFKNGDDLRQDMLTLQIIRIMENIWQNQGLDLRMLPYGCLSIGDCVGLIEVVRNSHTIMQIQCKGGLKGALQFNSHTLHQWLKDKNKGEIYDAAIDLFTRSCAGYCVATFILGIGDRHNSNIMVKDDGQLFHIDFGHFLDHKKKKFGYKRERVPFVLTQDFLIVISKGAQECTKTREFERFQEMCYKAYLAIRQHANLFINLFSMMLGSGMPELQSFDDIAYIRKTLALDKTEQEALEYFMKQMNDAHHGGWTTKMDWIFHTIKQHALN

Consider `CC(=O)N1CCN(c2nc(N3CCOCC3)nc(-n3c(C(F)F)nc4ccccc43)n2)CC1`, for which the IC50 in experiment [1] came to 2.9 nM; in experiment [2] it was 8.2 nM.

As for `O=C(NOCCOCCOCCOCCC(=O)N1CCN(c2nc(N3CCOCC3)nc(-n3c(C(F)F)nc4ccccc43)n2)CC1)c1ccc(F)c(F)c1Nc1ccc(I)cc1F`, the inhibition entry (in experiment [3]; in the experiment filed under Homo sapiens) was “Active” in each case. The IC50 was 41.7 nM in experiment [1], 182 nM in experiment [4] and 69.2 nM in experiment [2]. Further, the TGI entry in the experiment with A-375 [5] was “Active”. Further, the result in the experiment with A-375 [6] was Active.

Turning to `NOCCOCCOCCOCCC(=O)N1CCN(c2nc(N3CCOCC3)nc(-n3c(C(F)F)nc4ccccc43)n2)CC1`, the half-inhibitory concentration (IC50) came to 1.3 nM in experiment [1] and 11.5 nM in experiment [2].

For the compound `O=C(NOCCOCCOCCOCCN1CCN(c2nc(N3CCOCC3)nc(-n3c(C(F)F)nc4ccccc43)n2)CC1)c1ccc(F)c(F)c1Nc1ccc(I)cc1F`, the TGI result in the experiment with A-375 [7] is “Active”. Besides, the inhibition entry (in experiment [3]; in the experiment filed under Homo sapiens) was “Active” each time. Besides, the IC50 in experiment [1] is 942 nM; in experiment [4], 398 nM; in experiment [2] it was 191 nM. The result in the experiment with A-375 [6] was Active.

For `FC(F)c1nc2ccccc2n1-c1nc(N2CCNCC2)nc(N2CCOCC2)n1`, the figures for the IC50 in experiment [1] and in experiment [2] were 142 nM and 180 nM, respectively.

The term IC50 denotes the midpoint of a concentration-inhibition curve.
